# Assay results published in ChEMBL document CHEMBL1147872, “Syntheses of new tetrasubstituted thiophenes as novel anti-inflammatory agents” (Eur J Med Chem, 2007).
# Calls of active or inactive are those of the source. The rule behind the calls is not given here.
# Legend:
# Format in all cases: functional
# Rattus norvegicus [1] = assay: Antiinflammatory activity in Albino rat assessed as protection against carrageenan-induced hind paw oedema at 100 mg/kg, po after 3 hrs
# Summary of the method: (§1)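 Rats (150–250 g, either sex) were fasted 18 h and grouped in sixes. Compounds or standards were given orally as a suspension in 5% DMSO. After 1 h, 0.1 ml of 1% carrageenin was injected subplantar into the right hind paw. Paw volume was read by mercury plethysmometer at once and at 3 h. % protection = 100(1−Vt/Vc) versus vehicle.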
# [2] = Antioxidant activity assessed as nitric oxide radical scavenging activity at 0.4 ug/ml after 150 mins
# Summary of the method: (§2)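 Sodium nitroprusside (10 mmol) in PBS at physiological pH was incubated with sample at 25 °C for 150 min in a 3 ml reaction. Aliquots taken every 30 min were mixed 1:1 with Griess reagent (1% sulphanilamide, 0.1% naphthylethylenediamine in 2% H3PO4), and absorbance was read at 546 nm. Runs were done in triplicate, and % scavenging was calculated against the blank.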
# [3] = Antioxidant activity assessed as nitric oxide radical scavenging activity at 0.1 ug/ml after 150 mins; summary of the method: as §2
# [4] = Antioxidant activity assessed as nitric oxide radical scavenging activity at 0.8 ug/ml after 150 mins; summary of the method: as §2
# [5] = Antioxidant activity assessed as nitric oxide radical scavenging activity at 0.6 ug/ml after 150 mins; summary of the method: as §2
# [6] = Antioxidant activity assessed as nitric oxide radical scavenging activity at 1.0 ug/ml after 150 mins; summary of the method: as §2
# [7] = Antioxidant activity assessed as nitric oxide radical scavenging activity at 1.2 ug/ml after 150 mins; summary of the method: as §2
# [8] = Inhibition of nitric oxide radical scavenging activity; summary of the method: as §2
# [9] = Antioxidant activity assessed as nitric oxide radical scavenging activity at 0.2 ug/ml after 150 mins; summary of the method: as §2
# [10] = Antioxidant activity assessed as nitric oxide radical scavenging activity at 25 ug/ml after 150 mins; summary of the method: as §2
# [11] = Antioxidant activity assessed as nitric oxide radical scavenging activity at 35 ug/ml after 150 mins; summary of the method: as §2
# [12] = Antioxidant activity assessed as nitric oxide radical scavenging activity at 30 ug/ml after 150 mins; summary of the method: as §2
# [13] = Antioxidant activity assessed as nitric oxide radical scavenging activity at 5 ug/ml after 150 mins; summary of the method: as §2
# [14] = Antioxidant activity assessed as nitric oxide radical scavenging activity at 20 ug/ml after 150 mins; summary of the method: as §2
# [15] = Antioxidant activity assessed as nitric oxide radical scavenging activity at 10 ug/ml after 150 mins; summary of the method: as §2
# Rattus norvegicus [16] = assay: Antiinflammatory activity in Albino rat assessed as protection against carrageenan-induced hind paw oedema at 40 mg/kg, po after 3 hrs; summary of the method: as §1
# Mus musculus = assay: Analgesic activity in Albino mouse assessed as protection against acetic acid-induced writhing at 10 mg/kg, ip within 30 mins; conditions: route intraperitoneal
# Summary of the method: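 Mice (20–25 g, either sex) starved 16 h, six per group, given 10 mg/kg i.p.; vehicle control received 1% DMSO at 0.5 ml/100 g. After 1 h, 0.1 ml of 3% acetic acid was given. Writhes were counted over 30 min, and the group mean was expressed as % inhibition versus control. Student's t-test was used.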
# [17] = Antioxidant activity assessed as nitric oxide radical scavenging activity at 15 ug/ml after 150 mins; summary of the method: as §2
# Rattus norvegicus [18] = assay: Antiinflammatory activity in Albino rat assessed as protection against carrageenan-induced hind paw oedema at 10 mg/kg, po after 3 hrs; summary of the method: as §1
# Rattus norvegicus [19] = assay: Antiinflammatory activity in Albino rat assessed as protection against carrageenan-induced hind paw oedema at 20 mg/kg, po after 3 hrs; summary of the method: as §1
IC50 [8] [µg/mL],Structure (SMILES),Activity [10],Activity [11],Activity [12],Activity [13],Activity [14],Activity [15],Activity [8],Activity (Rattus norvegicus [16]) [%],Activity (Mus musculus) [%],Activity [17],Activity (Rattus norvegicus [18]) [%],Activity (Rattus norvegicus [19]) [%],further results
–,Cc1cccc(Nc2ccccc2C(=O)O)c1C [MEFENAMIC ACID],–,–,–,–,–,–,–,–,–,–,–,–,Activity (Rattus norvegicus [1]): 39%
0.52,O=C1O[C@H]([C@@H](O)CO)C(O)=C1O [ASCORBIC ACID],–,–,–,–,–,–,–,–,–,–,–,–,Activity [2]: 29.5%; Activity [3]: 2.98%; Activity [4]: 41.6%; Activity [5]: 39.3%; Activity [6]: 58.3%; Activity [7]: 70.2%; Activity [9]: 11.5%
–,COC(=O)c1c(Nc2ccc(F)cc2)sc(C(=O)c2ccc(C)cc2)c1C,inactive,inactive,inactive,inactive,inactive,inactive,inactive,23,37,inactive,38,46,–
–,COC(=O)c1c(Nc2ccc(C)cc2)sc(C(=O)c2ccc(C)cc2)c1C,inactive,inactive,inactive,inactive,inactive,inactive,inactive,37,22,inactive,32,36,–
–,Cc1ccc(Nc2sc(C(=O)c3ccc(C)cc3)c(C)c2C(=O)O)cc1,inactive,inactive,inactive,inactive,inactive,inactive,inactive,38,18,inactive,35,38,–
118.32,COc1ccc(C(=O)c2sc(Nc3ccc(F)cc3)c(C(=O)O)c2C)cc1,8.36%,12.8%,10.5%,0.1%,3.58%,0.98%,–,54,28,1.98%,57,57,–
25.2,COc1ccc(C(=O)c2sc(Nc3ccccc3)c(C(=O)O)c2C)cc1,52.6%,61.2%,59.5%,19.6%,41.2%,24.7%,–,70,30,36.5%,79,80,–
171.43,COC(=O)c1c(Nc2ccccc2)sc(C(=O)c2ccc(C)cc2)c1C,8.16%,10.2%,9.35%,2.08%,6.06%,3.16%,–,53,27,4.59%,43,49,–
36.57,COc1ccc(Nc2sc(C(=O)c3ccc(OC)cc3)c(C)c2C(=O)O)cc1,38.5%,51%,41.2%,20.1%,32.5%,23.5%,–,69,22,30.6%,72,75,–
–,Cc1ccc(C(=O)c2sc(Nc3ccc(Cl)cc3)c(C(=O)O)c2C)cc1,inactive,inactive,inactive,inactive,inactive,inactive,inactive,59,24,inactive,63,68,–
259.47,Cc1ccc(C(=O)c2sc(Nc3ccccc3)c(C(=O)O)c2C)cc1,4.35%,5.55%,5.13%,0.26%,2.68%,0.85%,–,42,17,1.25%,45,47,–
30.08,COC(=O)c1c(Nc2ccccc2)sc(C(=O)c2ccc(OC)cc2)c1C,36.9%,63%,48.1%,13.3%,32.4%,18%,–,73,55,28.6%,69,70,–
74.17,COC(=O)c1c(Nc2ccc(F)cc2)sc(C(=O)c2ccc(OC)cc2)c1C,20.2%,25.6%,23.2%,5.28%,18.1%,14%,–,58,40,15.2%,36,53,–
–,COC(=O)c1c(Nc2ccc(Cl)cc2)sc(C(=O)c2ccc(C)cc2)c1C,inactive,inactive,inactive,inactive,inactive,inactive,inactive,26,43,inactive,34,66,–
